Assays:
[1] = Inhibition of mouse Norovirus RNA-dependent RNA polymerase assessed as decrease in GTP incorporation incubated for 10 mins by scintillation counting method
[2] = Inhibition of human Norovirus RNA-dependent RNA polymerase assessed as decrease in GTP incorporation incubated for 10 mins by scintillation counting method
[3] = Inhibition of recombinant Norovirus GII.4 C-terminal His6-tagged RNA-dependent RNA polymerase in Escherichia coli assessed as decrease in GTP incorporation incubated for 10 mins by scintillation counting method
[4] = Antiviral activity against murine Norovirus GV.1 infected in mouse RAW264.7 cells assessed as reduction in plaque formation incubated for 48 hrs by qRT-PCR analysis; assay type: functional, cell-based; conditions: GV.1, RAW264.7, 48 h
[5] = Cytotoxicity against mouse RAW264.7 cells assessed as reduction in cell viability incubated for 3 days by MTS assay; assay type: cell-based; conditions: time 3 day
Method in brief: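 Uninfected RAW 264.7 cells were exposed for 3 days to the same compound concentrations used in the MNV assay, then MTS read-out. Viability was expressed as % of untreated cells, and CC₅₀ is the concentration that reduced viable cells by 50%.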

[6] = Antiviral activity against murine Norovirus infected in mouse RAW264.7 cells assessed as reduction in virus-induced cytopathic effect incubated for 72 hrs by MTS assay; assay type: functional, cell-based; conditions: RAW264.7, 72 h
Method in brief: (§1)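 RAW 264.7 cells (1 × 10⁴/well) infected with MNV-1.CW1 at MOI 0.001 alongside a compound dilution series (0.023–50 or 100 µg/mL; 8 concentrations). Incubated 3 days until CPE was complete in untreated infected wells. MTS/PMS added, OD read at 498 nm after 2 h. %CPE reduction taken against uninfected and infected untreated controls; EC₅₀ is 50% protection from CPE.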

[7] = Selectivity index, ratio of CC50 for mouse RAW264.7 cells to EC50 for antiviral activity against murine Norovirus infected in mouse RAW264.7 cells; assay type: toxicity, cell-based; conditions: read-out: Ratio CC50/EC50
Method in brief: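 Ratio of CC₅₀ (MTS, uninfected RAW 264.7, 3 days) to EC₅₀ (MNV CPE-reduction MTS assay in RAW 264.7, 3 days), calculated as CC₅₀/EC₅₀.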

Norovirus [8] = experiment: Antiviral activity against human Norovirus; assay type: functional
Norovirus [9] = experiment: Antiviral activity against human Norovirus GI.1 infected in human HGT-1 cells assessed as reduction in virus replication incubated for 72 hrs by qRT-PCR analysis; assay type: functional, cell-based; conditions: GI.1, HGT-1, 72 h
Method in brief: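 HGT-1 cells stably carrying the GI.1 HuNoV replicon were seeded at 5,000/well in complete DMEM without G418. Serial compound dilutions were added after 24 h, followed by 72 h incubation and a PBS wash. Intracellular replicon RNA was quantified by qRT-PCR, normalised to β-actin by the Pfaffl method with per-run efficiencies. EC₅₀ is 50% reduction of relative replicon RNA.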

Norovirus [10] = experiment: Antiviral activity against human Norovirus infected in BJAB cells assessed as reduction in viral replication incubated for 3 days by qRT-PCR analysi; assay type: functional, cell-based; conditions: 72 h
[11] = Antiviral activity against murine Norovirus infected in mouse RAW264.7 cells assessed as reduction in virus-induced cytopathic effect incubated for 3 days by MTS assay; assay type: functional, cell-based; conditions: RAW264.7, 72 h; method in brief: as §1

O=C(Nc1cccc(C(=O)Nc2ccc(S(=O)(=O)O)c3cc(S(=O)(=O)O)cc(S(=O)(=O)O)c23)c1)Nc1cccc(C(=O)Nc2ccc(S(=O)(=O)O)c3cc(S(=O)(=O)O)cc(S(=O)(=O)O)c23)c1
IC50 [1]: 0.2 µM
IC50 [2]: 0.071 µM

O=C(O)c1[nH]nnc1-c1ccccc1
IC50 [3]: 9.2 µM
EC50 [4]: 34.5 µM

C[C@@]1(O)[C@H](O)[C@@H](CO)O[C@H]1c1ccc2c(N)ncnn12
CC50 at 72 h [5]: 23.7 µM
EC50 [6]: 11.1 µM
selectivity ratio [7]: 2

C[C@@]1(F)[C@H](O)[C@@H](CO)O[C@H]1n1ccc(N)nc1=O
EC50 (Norovirus [8]): 3.2 µM

C[C@@]1(O)[C@H](O)[C@@H](CO)O[C@H]1c1cc(Cl)c2c(N)ncnn12
CC50 at 72 h [5]: 4.78 µM
EC50 [6]: > 4 µM

Cc1nc(-c2ccccc2)sc1C(=O)Nc1sc2c(c1C#N)CCC2
IC50 [3]: 5 µM
EC50 [4]: 4.8 µM

Nc1ncnn2c([C@@H]3O[C@H](CO)[C@@H](O)[C@H]3O)ccc12
EC50 (Norovirus [9]): 0.015 µM
CC50 at 72 h [5]: 0.14 µM
EC50 [6]: 0.007 µM
selectivity ratio [7]: 20

C[C@@]1(O)[C@H](O)[C@@H](CO)O[C@H]1n1ccc(N)nc1=O
EC50 (Norovirus [10]): 0.3 µM
EC50 (Norovirus [8]): 8.2 µM
EC50 [11]: 2 µM

Nc1ncnn2c([C@@H]3O[C@H](CO)[C@@H](O)[C@H]3O)cc(Br)c12
EC50 (Norovirus [9]): > 10 µM
CC50 at 72 h [5]: 0.45 µM
EC50 [6]: 0.024 µM
selectivity ratio [7]: 19

Nc1ncnn2c([C@H]3O[C@@H](CO)[C@H](O)[C@@H]3O)cc(Cl)c12
CC50 at 72 h [5]: > 100 µM
EC50 [6]: > 100 µM

Nc1ncnn2c([C@H]3O[C@@H](CO)[C@H](O)[C@@H]3O)ccc12
CC50 at 72 h [5]: > 100 µM
EC50 [6]: > 100 µM

Nc1ncnn2c([C@@H]3O[C@H](CO)[C@@H](O)[C@H]3O)cc(Cl)c12
EC50 (Norovirus [9]): > 10 µM
CC50 at 72 h [5]: > 0.01 µM
EC50 [6]: 0.007 µM
selectivity ratio [7]: > 1

C[C@H](NP(=O)(N[C@@H](C)C(=O)OCc1ccccc1)OC[C@H]1O[C@@H](c2cc(Cl)c3c(N)ncnn23)[C@H](O)[C@@H]1O)C(=O)OCc1ccccc1
CC50 at 72 h [5]: > 10 µM
EC50 [6]: > 10 µM

Nc1ncnn2c([C@@H]3O[C@H](CO)[C@@H](O)[C@H]3O)cc(I)c12
EC50 (Norovirus [9]): > 10 µM
CC50 at 72 h [5]: 0.78 µM
EC50 [6]: 0.035 µM
selectivity ratio [7]: 22

Nc1ncnc2c1c(Cl)cn2[C@@H]1O[C@H](CO)[C@@H](O)[C@H]1O
CC50 at 72 h [5]: 2.53 µM
EC50 [6]: > 2 µM

NC(=O)c1ncn([C@@H]2O[C@H](CO)[C@@H](O)[C@H]2O)n1 [RIBAVIRIN]
EC50 (Norovirus [8]): 43 µM

Cc1ccc(C(=O)Nc2ccc(S(=O)(=O)O)c3cc(S(=O)(=O)O)cc(S(=O)(=O)O)c23)cc1NC(=O)c1cccc(NC(=O)Nc2cccc(C(=O)Nc3cc(C(=O)Nc4ccc(S(=O)(=O)O)c5cc(S(=O)(=O)O)cc(S(=O)(=O)O)c45)ccc3C)c2)c1 [SURAMIN]
IC50 [1]: 0.07 µM
IC50 [2]: 0.025 µM

Source: ChEMBL document CHEMBL4680252, “Anti-norovirus activity of C7-modified 4-amino-pyrrolo[2,1-f][1,2,4]triazine C-nucleosides” (Eur J Med Chem, 2020)
